The source made the active and inactive calls. No cut-off for these calls is given here.
Legend:
MDCK [1] = assay: Cytotoxicity against dog MDCK cells assessed as loss of cell viability incubated for 24 hrs followed by compound wash out measured after 24 hrs by trypan blue exclusion assay; format: cell-based, Canis lupus familiaris
How it was run: (§1)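 Confluent MDCK monolayers plated at 2×10^5/ml were treated after 24 h with compound at 5–40 μg/ml and incubated a further 24 h. Assessed by microscopic examination of morphology, Trypan blue exclusion for viability, and cell counts for multiplication rate.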

MDCK [2] = assay: Cytotoxicity against dog MDCK cells assessed as morphological alterations incubated for 24 hrs followed by compound wash out measured after 24 hrs by microscopic analysis; format: cell-based, Canis lupus familiaris; how it was run: as §1
MDCK [3] = assay: Cytotoxicity against dog MDCK cells assessed as modification of cell multiplication rate incubated for 24 hrs followed by compound wash out measured after 24 hrs by cell counting analysis; format: cell-based, Canis lupus familiaris; how it was run: as §1
Influenza A virus [4] = assay: Antiviral activity against Influenza virus A/Puerto Rico/8/34 H1N1 infected in dog MDCK cells incubated at 1 hr post-infection measured after 24 hrs by hemagglutininating unit assay; format: functional, organism-based; settings: A/Puerto Rico/8/1934(H1N1)
How it was run: (§2)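 MDCK cells infected with PR8; 1 h after adsorption they were washed, and compound (5–20 μg/ml) or DMSO was added and kept on throughout. Virus released into the supernatant was titrated by HAU assay 24 h p.i. Yield is a percentage of control infected cells given 0.02% DMSO. Means of four experiments, each in duplicate.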

Influenza A virus [5] = assay: Antiviral activity against Influenza virus A/Puerto Rico/8/34 H1N1 infected in dog MDCK cells assessed as inhibition of viral replication at 20 ug/mL incubated at 1 hr post-infection measured after 24 hrs by hemagglutininating unit assay relative to control; format: functional; settings: A/Puerto Rico/8/1934(H1N1); how it was run: as §2
Influenza A virus [6] = assay: Antiviral activity against Influenza virus A/Puerto Rico/8/34 H1N1 infected in dog MDCK cells incubated for 1 hr post-infection followed by compound washout by hemagglutininating unit assay; format: functional, organism-based; settings: A/Puerto Rico/8/1934(H1N1)
Influenza A virus [7] = assay: Antiviral activity against Influenza virus A/Puerto Rico/8/34 H1N1 infected in dog MDCK cells incubated overnight prior to infection followed by compound washout by hemagglutininating unit assay; format: functional, organism-based; settings: A/Puerto Rico/8/1934(H1N1)
How it was run: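 Timing variants, each read by HAU of virus yield from MDCK cells: PR8 stock preincubated 1 h with compound before infection; compound present only during the 1 h adsorption; or cells pretreated overnight with washout just before viral challenge.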

Influenza A virus [8] = assay: Antiviral activity against Influenza virus A/Puerto Rico/8/34 H1N1 infected in dog MDCK cells incubated at 2 hrs post-infection measured after 24 hrs by hemagglutininating unit assay relative to control; format: functional, A/Puerto Rico/8/1934(H1N1)
How it was run: (§3)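 Treatment of PR8-infected MDCK cells started at 2, 4, 6 or 8 h p.i. and compound stayed in the medium through 24 h p.i. Virus yield in the supernatant was read by HAU at 24 h p.i. as a percentage of DMSO-treated control infected cells. Means of two experiments, each in duplicate.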

Influenza A virus [9] = assay: Antiviral activity against Influenza virus A/Puerto Rico/8/34 H1N1 infected in dog MDCK cells incubated at 4 hrs post-infection measured after 24 hrs by hemagglutininating unit assay relative to control; format: functional, A/Puerto Rico/8/1934(H1N1); how it was run: as §3
Influenza A virus [10] = assay: Antiviral activity against Influenza virus A/Puerto Rico/8/34 H1N1 infected in dog MDCK cells incubated at 6 hrs post-infection measured after 24 hrs by hemagglutininating unit assay relative to control; format: functional, organism-based; settings: A/Puerto Rico/8/1934(H1N1); how it was run: as §3
Influenza A virus [11] = assay: Antiviral activity against Influenza virus A/Puerto Rico/8/34 H1N1 infected in dog MDCK cells incubated at 8 hrs post-infection measured after 24 hrs by hemagglutininating unit assay relative to control; format: functional, organism-based; settings: A/Puerto Rico/8/1934(H1N1); how it was run: as §3
MDCK [12] = assay: Inhibition of PKC/p38MAPK-mediated nuclear-cytoplasmic viral ribonucleoprotein export in dog MDCK cells infected with Influenza virus A/Puerto Rico/8/34 H1N1 measured at 8 hrs post-infection by inmmunofluorescence; format: cell-based; settings: Canis lupus familiaris
How it was run: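 MDCK cells were infected with PR8 at 1 M.O.I. for single-cycle replication. At 8 h p.i. cells were fixed, permeabilized and stained with DAPI, then with anti-NP primary and FITC-conjugated secondary antibody. NP localization was assessed by fluorescence microscopy.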

MDCK [13] = assay: Inhibition of PKC/p38MAPK-mediated nuclear-cytoplasmic viral nucleoprotein export in dog MDCK cells infected with Influenza virus A/Puerto Rico/8/34 H1N1 assessed as decrease in nucleoprotein level in cytoplasm measured at 8 hrs post-infection by Western blot analysis; format: cell-based; settings: Canis lupus familiaris
How it was run: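 Cytosolic and nuclear extracts from treated and untreated infected MDCK cells were run on SDS-PAGE and immunoblotted with anti-NP antibodies. Blots were stripped and reprobed for α-tubulin (cytosol) or lamin A/C (nucleus). Densitometry is given as the NP/tubulin or NP/lamin ratio; one representative experiment of three.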

[14] = biological target: T1, Protein kinase C (PKC) (Homo sapiens) (UniProt O94806+P41743+P17252+P05129+Q05655+P05771+Q05513+Q02156+P24723+Q15139+Q04759); assay: Inhibition of PKC-mediated PKD phosphorylation in human NCI-H292 cells infected with Influenza virus A/Puerto Rico/8/34 H1N1 measured at 6 hrs post-infection by immunoblotting analysis; format: cell-based
How it was run: (§4)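 NCI-H292 cells, mock- or PR8-infected at 1 M.O.I., were treated and lysed 6 h p.i. Lysates were run on 10% SDS–PAGE and blotted with rabbit anti-phospho-PKD, -ERK1/2, -p38MAPK or -JNK antibodies. Membranes were then stripped and reprobed for the corresponding total proteins.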

[15] = biological target: T1, Protein kinase C (PKC) (Homo sapiens); assay: Inhibition of PKC-mediated p38MAPK phosphorylation in human NCI-H292 cells infected with Influenza virus A/Puerto Rico/8/34 H1N1 measured at 6 hrs post-infection by immunoblotting analysis; format: cell-based; how it was run: as §4
[16] = biological target: T1, Protein kinase C (PKC) (Homo sapiens); assay: Inhibition of PKC-mediated JNK phosphorylation in human NCI-H292 cells infected with Influenza virus A/Puerto Rico/8/34 H1N1 measured at 6 hrs post-infection by immunoblotting analysis; format: cell-based; how it was run: as §4
[17] = biological target: T1, Protein kinase C (PKC) (Homo sapiens); assay: Inhibition of PKC-mediated ERK1 phosphorylation in human NCI-H292 cells infected with Influenza virus A/Puerto Rico/8/34 H1N1 measured at 6 hrs post-infection by immunoblotting analysis; format: cell-based; how it was run: as §4
[18] = biological target: T1, Protein kinase C (PKC) (Homo sapiens); assay: Inhibition of PKC-mediated ERK2 phosphorylation in human NCI-H292 cells infected with Influenza virus A/Puerto Rico/8/34 H1N1 measured at 6 hrs post-infection by immunoblotting analysis; format: cell-based; how it was run: as §4
MDCK [19] = assay: Restoration of GSH level in dog MDCK cells infected with Influenza virus A/Puerto Rico/8/34 H1N1 measured at 24 hrs post-infection by DTNB-based colometric assay; format: functional, cell-based; settings: Canis lupus familiaris
How it was run: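 MDCK cells, infected or mock-infected and treated, were assayed for intracellular GSH and GSSG with a glutathione assay kit at 24 h p.i. Results are in nmol per mg protein, as the mean of two experiments each in duplicate, compared against mock-infected cells.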

Influenza A virus [20] = assay: Downregulation of HA protein expression in Influenza virus A/Puerto Rico/8/34 H1N1 infected in dog MDCK cells measured at 24 hrs post-infection; format: functional, organism-based; settings: A/Puerto Rico/8/1934(H1N1)
How it was run: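 PR8-infected MDCK cells, untreated or treated, were lysed at 24 h. Homogenates were run on 12% gels under reducing conditions, blotted to nitrocellulose and probed with goat polyclonal anti-influenza antibodies. Densitometry was expressed as the ratio of each viral protein to actin, relative to untreated infected cells.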

MDCK [21] = assay: Restoration of GSH level in dog MDCK cells infected with Influenza virus A/Puerto Rico/8/34 H1N1 assessed as impairment of viral protein localization on plasma membrane measured at 24 hrs post-infection by immunofluorescence assay; format: functional, cell-based; settings: Canis lupus familiaris
MDCK [22] = assay: Restoration of GSH level in dog MDCK cells infected with Influenza virus A/Puerto Rico/8/34 H1N1 assessed as viral protein localization on peri-nuclear zone measured at 24 hrs post-infection by immunofluorescence assay; format: functional, cell-based; settings: Canis lupus familiaris

Compound: O=C(/C=C/c1ccc(O)cc1)c1ccc(O)cc1O [ISOLIQUIRITIGENIN]
- Activity (MDCK [1]): Non-toxic
- Activity (MDCK [2]): Non-toxic
- Activity (MDCK [3]): Non-toxic
- Activity (Influenza A virus [4]): Dose-dependent effect
- inhibition (Influenza A virus [5]): Active
- Activity (Influenza A virus [6]): inactive
- Activity (Influenza A virus [7]): inactive
- Activity (Influenza A virus [8]): 79%
- Activity (Influenza A virus [9]): 79%
- Activity (Influenza A virus [10]): Active
- Activity (Influenza A virus [11]): inactive
- inhibition (MDCK [12]): Active
- inhibition (MDCK [13]): Active
- inhibition [14]: Active
- inhibition [15]: Active
- inhibition [16]: Active
- inhibition [17]: inactive
- inhibition [18]: inactive
- Activity (MDCK [19]): Active
- Activity (Influenza A virus [20]): Active
- Activity (MDCK [21]): Active
- Activity (MDCK [22]): Active

Compound: O=C1/C(=C/c2ccc(O)c(O)c2)COC/C1=C\c1ccc(O)c(O)c1
- Activity (MDCK [1]): Non-toxic
- Activity (MDCK [2]): Non-toxic
- Activity (MDCK [3]): Non-toxic
- Activity (Influenza A virus [4]): Dose-dependent effect
- inhibition at 20 µg/mL (Influenza A virus [5]): 75%
- Activity (Influenza A virus [6]): inactive
- Activity (Influenza A virus [7]): inactive
- Activity (Influenza A virus [8]): 79%
- Activity (Influenza A virus [9]): 79%
- Activity (Influenza A virus [10]): Active
- Activity (Influenza A virus [11]): inactive
- inhibition (MDCK [12]): Active
- inhibition (MDCK [13]): Active
- inhibition [14]: Active
- inhibition [15]: Active
- inhibition [16]: Active
- inhibition [17]: inactive
- inhibition [18]: inactive
- Activity (MDCK [19]): Active
- Activity (Influenza A virus [20]): Active
- Activity (MDCK [21]): Active
- Activity (MDCK [22]): Active
